Data published in the M2OR odorant receptor database.

Columns and labels:
Settings in all cases: stereoisomer not certain
OR2T4 (Homo sapiens) = biological target: T1, OR2T4 (Homo sapiens) (UniProt Q8NH00)
T1 sequence (whole entry): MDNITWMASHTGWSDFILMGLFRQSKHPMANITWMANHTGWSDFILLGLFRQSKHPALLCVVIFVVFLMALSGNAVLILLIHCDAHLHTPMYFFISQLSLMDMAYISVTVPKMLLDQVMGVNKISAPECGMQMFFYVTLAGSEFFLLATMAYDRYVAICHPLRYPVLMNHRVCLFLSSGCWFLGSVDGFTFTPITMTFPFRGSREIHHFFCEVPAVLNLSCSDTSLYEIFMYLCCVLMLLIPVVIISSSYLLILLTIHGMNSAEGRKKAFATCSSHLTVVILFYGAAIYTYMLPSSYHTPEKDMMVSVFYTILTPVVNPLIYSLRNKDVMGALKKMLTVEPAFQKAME
In short: (§1)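 Whether a receptor–molecule pair is responsive (active) rests on the original authors' judgment that its measured signal was statistically different from baseline. Pairs without that judgment are non-responsive (inactive). Sources used varied assay methods, commonly transient luciferase assays in mammalian cell lines.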

OR2T34 (Homo sapiens) = biological target: T2, OR2T34 (Homo sapiens) (UniProt Q8NGX1)
T2 sequence (whole entry): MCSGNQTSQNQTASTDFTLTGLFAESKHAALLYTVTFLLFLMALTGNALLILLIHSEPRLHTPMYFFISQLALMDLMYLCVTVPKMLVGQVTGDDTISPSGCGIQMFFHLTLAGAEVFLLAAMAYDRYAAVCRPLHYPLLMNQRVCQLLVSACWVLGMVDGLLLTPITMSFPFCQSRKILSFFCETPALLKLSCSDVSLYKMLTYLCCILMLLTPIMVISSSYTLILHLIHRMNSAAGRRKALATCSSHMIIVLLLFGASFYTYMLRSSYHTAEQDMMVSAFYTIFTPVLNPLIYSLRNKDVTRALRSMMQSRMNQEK
In short: as §1

OR2T33 (Homo sapiens) = OR2T33 (Homo sapiens) (UniProt Q8NG76)
Chain of OR2T33 (Homo sapiens) (Q8NG76 whole entry): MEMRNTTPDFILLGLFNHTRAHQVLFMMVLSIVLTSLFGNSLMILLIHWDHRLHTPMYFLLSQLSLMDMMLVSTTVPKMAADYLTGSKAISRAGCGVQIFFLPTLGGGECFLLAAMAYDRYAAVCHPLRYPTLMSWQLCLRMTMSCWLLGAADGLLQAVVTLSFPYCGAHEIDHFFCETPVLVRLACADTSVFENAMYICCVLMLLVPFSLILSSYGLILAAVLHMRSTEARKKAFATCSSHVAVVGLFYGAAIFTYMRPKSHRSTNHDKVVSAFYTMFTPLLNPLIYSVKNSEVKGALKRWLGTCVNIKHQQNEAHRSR
In short: as §1

OR2T35 (Homo sapiens) = OR2T35 (Homo sapiens) (UniProt Q8NGX2)
Chain of OR2T35 (Homo sapiens) (Q8NGX2 whole entry): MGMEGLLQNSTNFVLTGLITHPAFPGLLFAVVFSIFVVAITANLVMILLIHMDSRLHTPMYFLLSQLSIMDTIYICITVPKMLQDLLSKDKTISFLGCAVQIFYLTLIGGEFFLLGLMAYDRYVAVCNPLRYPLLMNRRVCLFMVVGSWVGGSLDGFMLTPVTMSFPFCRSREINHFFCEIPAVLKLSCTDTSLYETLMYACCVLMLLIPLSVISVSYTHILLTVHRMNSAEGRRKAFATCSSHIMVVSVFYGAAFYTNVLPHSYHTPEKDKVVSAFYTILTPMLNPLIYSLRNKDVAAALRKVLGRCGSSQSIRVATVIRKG
In short: as §1

OR2T5 (Homo sapiens) = OR2T5 (Homo sapiens) (UniProt Q6IEZ7)
Chain of OR2T5 (Homo sapiens) (Q6IEZ7 whole entry): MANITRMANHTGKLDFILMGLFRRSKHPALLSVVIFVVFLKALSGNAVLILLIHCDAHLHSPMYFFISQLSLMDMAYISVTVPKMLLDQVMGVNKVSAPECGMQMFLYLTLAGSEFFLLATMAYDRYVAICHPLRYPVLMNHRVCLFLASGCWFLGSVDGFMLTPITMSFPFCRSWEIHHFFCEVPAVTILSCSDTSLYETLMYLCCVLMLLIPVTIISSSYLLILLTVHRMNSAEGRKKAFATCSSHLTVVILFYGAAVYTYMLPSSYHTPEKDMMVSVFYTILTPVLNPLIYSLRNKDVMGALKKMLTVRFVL
In short: as §1

OR2T6 (Homo sapiens) = OR2T6 (Homo sapiens) (UniProt Q8NHC8)
Chain of OR2T6 (Homo sapiens) (Q8NHC8 whole entry): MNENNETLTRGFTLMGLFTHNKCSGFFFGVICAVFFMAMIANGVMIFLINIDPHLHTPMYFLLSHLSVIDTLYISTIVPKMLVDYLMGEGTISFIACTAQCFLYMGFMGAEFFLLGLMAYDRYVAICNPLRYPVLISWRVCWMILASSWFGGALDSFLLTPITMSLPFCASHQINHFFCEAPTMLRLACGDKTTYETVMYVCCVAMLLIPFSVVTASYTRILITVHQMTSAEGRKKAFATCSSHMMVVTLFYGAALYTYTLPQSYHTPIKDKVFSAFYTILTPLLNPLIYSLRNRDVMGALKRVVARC
In short: as §1

OR2T7 (Homo sapiens) = OR2T7 (Homo sapiens) (UniProt P0C7T2)
Chain of OR2T7 (Homo sapiens) (P0C7T2 whole entry): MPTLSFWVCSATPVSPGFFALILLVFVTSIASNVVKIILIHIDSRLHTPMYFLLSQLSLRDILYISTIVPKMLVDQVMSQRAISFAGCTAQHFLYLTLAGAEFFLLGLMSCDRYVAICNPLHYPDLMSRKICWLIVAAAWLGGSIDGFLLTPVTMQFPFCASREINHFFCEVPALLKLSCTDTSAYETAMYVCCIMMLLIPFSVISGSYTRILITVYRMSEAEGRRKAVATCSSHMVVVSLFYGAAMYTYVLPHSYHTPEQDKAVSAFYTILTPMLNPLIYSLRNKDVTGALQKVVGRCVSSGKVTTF
In short: as §1

OR2T5 K13R K41M G45E = system: OR2T5 K13R K41M G45E
In short: as §1

OR2T5 K13R L134F = system: OR2T5 K13R L134F
In short: as §1

OR2T6 C23G = system: OR2T6 C23G
Chain of OR2T6 C23G (as listed by the source, stated change not applied): as the sequence (Q8NHC8 whole entry) above, with C23G counted along it
In short: as §1

Measured: odorant receptor agonist call;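 note: active if original authors judged signal statistically different from baseline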

Cc1cccc(C)c1
inactive: OR2T4 (Homo sapiens)

COc1ccc(C=O)cc1
inactive: OR2T4 (Homo sapiens)

O=Cc1ccccc1
inactive: OR2T34 (Homo sapiens)

Cc1c([N+](=O)[O-])c(C)c([N+](=O)[O-])c(C(C)(C)C)c1[N+](=O)[O-]
not listed: OR2T5 K13R K41M G45E | OR2T5 K13R L134F | OR2T6 C23G
inactive: all other assays above

C=CCOC(=O)Cc1ccccc1
not listed: OR2T7 (Homo sapiens)
inactive: all other assays above

O=CC=Cc1ccccc1
active: OR2T34 (Homo sapiens)
